The values that follow come from ChEMBL document CHEMBL3734686, “Synthesis, Photophysical Properties, and Biological Evaluation of trans-Bisthioglycosylated Tetrakis(fluorophenyl)chlorin for Photodynamic Therapy” (J Med Chem, 2015).

SMILES strings stand for the structures. Active and inactive are the calls of the source.

For series [1], the system named is 4T1. In words: Drug uptake in mouse 4T1 cells implanted in BALB/c mouse assessed per gram of tissue at 0.18 mg/kg, ip after 12 hrs by HPLC-based fluorescence analysis. Format: ADME, organism-based. The conditions noted are these: in vivo. Summed up:
(§1)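 Female BALB/c mice with 4T1 cells (1 × 10^6 in HBSS) implanted in left rear thigh; single i.p. dose, 7 in ethanol/PEG400/H2O (2/3/5) with 0.1% DMSO, mono-L-aspartyl chlorin e6 in saline; kept dark until sacrifice. Tissues washed, frozen, homogenized in CH3OH/DMSO/H2O (32/8/1), centrifuged 2300×g; supernatant analysed by HPLC with fluorescence detection; three animals per time point.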

Series [2] has as its system Muscle tissue. In words: Drug uptake in BALB/c mouse muscle implanted with mouse 4T1 cells assessed per gram of tissue at 0.18 mg/kg, ip after 24 hrs by HPLC-based fluorescence analysis. Format: ADME, organism-based. The conditions noted are these: in vivo. Summed up:
(§2)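 Female BALB/c mice bearing 4T1 thigh tumours received an i.p. dose in ethanol/PEG400/H2O (2/3/5) with 0.1% DMSO, or in saline, and were kept dark until killed. Tissues were weighed (100 mg), homogenised in CH3OH/DMSO/H2O (32/8/1) and centrifuged twice at 2300×g at 4°C. Supernatants were analysed by HPLC with fluorescence detection (λex 404/λem 654 nm or λex 400/λem 666 nm). n = 3 per time point.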

In series [3] the test system is Muscle tissue. In words: Drug uptake in BALB/c mouse muscle implanted with mouse 4T1 cells assessed per gram of tissue at 0.18 mg/kg, ip after 12 hrs by HPLC-based fluorescence analysis. Format: ADME, organism-based. Conditions: in vivo. Summed up: as §2
Series [4] deals with Plasma. In words: Drug uptake in BALB/c mouse plasma implanted with mouse 4T1 cells at 0.045 mg/kg, ip after 1 to 24 hrs by HPLC analysis. The conditions noted are these: in vivo. In kind it is ADME, organism-based.
The test system of series [5] is Spleen. In words: Drug uptake in BALB/c mouse spleen implanted with mouse 4T1 cells assessed per gram of tissue at 0.18 mg/kg, ip after 48 hrs by HPLC-based fluorescence analysis. Format: ADME, organism-based. Conditions: in vivo. The method, boiled down:
as §1

Series [6] relates to Urinary bladder. In words: Drug uptake in BALB/c mouse bladder implanted with mouse 4T1 cells assessed per gram of tissue at 0.18 mg/kg, ip after 72 hrs by HPLC-based fluorescence analysis. In kind it is ADME, organism-based. Conditions: in vivo. The method, boiled down:
as §2

Series [7] deals with HeLa. In words: Photocytotoxicity against human HeLa cells assessed as cell survival preincubated for 24 hrs followed by irradiation at 16 J/cm2 measured at 24 hrs by WST-8 assay. Format: functional, cell-based. The conditions noted are these: light or radiation study. The method, boiled down:
(§3)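 Cells (5 × 10^3/well) in DMEM with 10% FCS, 24 h at 37°C, 5% CO2; photosensitizer 1–50000 nM (1% DMSO final) for 24 h, washed, fresh medium. Irradiated with 100-W halogen lamp through λ>500 nm or λ>600 nm cutoff filter to 16 J·cm−2; WST-8 absorbance at 450 nm 24 h later, survival normalized to no-drug wells.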
(Formazan colour is commonly taken as a measure of viable cells.)

Series [8] deals with Spleen. In words: Drug uptake in BALB/c mouse spleen implanted with mouse 4T1 cells assessed per gram of tissue at 0.18 mg/kg, ip after 6 hrs by HPLC-based fluorescence analysis. Format: ADME, organism-based. Conditions: in vivo. Summed up:
as §1

The nature of series [9]: Induction of reactive oxygen generation assessed as quantum yield of hydroxyl radical generation in O2 saturated PBS containing 1% DMSO under photoirradiation by spectrometry relative to control hematoporphyrin. In kind it is physicochemical. Conditions: buffer. The method, boiled down:
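Photosensitizer (1.00 µM) with HPF (2.00 µM) in PBS containing 1% DMSO, oxygenated 1 min, irradiated with 100-W halogen lamp through λ>500 nm cutoff filter at 37°C; hematoporphyrin as reference.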

Series [10] concerns Zone of skin. In words: Drug uptake in BALB/c mouse skin implanted with mouse 4T1 cells assessed per gram of tissue at 0.18 mg/kg, ip after 6 hrs by HPLC-based fluorescence analysis. Format: ADME, organism-based. Conditions: in vivo. Summed up: as §1
The nature of series [11]: Drug uptake in BALB/c mouse large intestine implanted with mouse 4T1 cells assessed per gram of tissue at 0.18 mg/kg, ip after 24 hrs by HPLC-based fluorescence analysis. In kind it is ADME, organism-based. The conditions noted are these: in vivo. The method, boiled down:
as §2

In series [12] the test system is Spleen. In words: Drug uptake in BALB/c mouse spleen implanted with mouse 4T1 cells assessed per gram of tissue at 0.18 mg/kg, ip after 24 hrs by HPLC-based fluorescence analysis. The conditions noted are these: in vivo. Format: ADME, organism-based. The method, boiled down:
as §1

Series [13] deals with Urinary bladder. In words: Drug uptake in BALB/c mouse bladder implanted with mouse 4T1 cells assessed per gram of tissue at 0.18 mg/kg, ip after 12 hrs by HPLC-based fluorescence analysis. In kind it is ADME, organism-based. The conditions noted are these: in vivo. Summed up:
as §2

Series [14] deals with Heart. In words: Drug uptake in BALB/c mouse heart implanted with mouse 4T1 cells assessed per gram of tissue at 0.18 mg/kg, ip after 6 hrs by HPLC-based fluorescence analysis. In kind it is ADME, organism-based. Conditions: in vivo. Summed up: as §2
Series [15] is described as follows: Photocytotoxicity against human U87 cells assessed as cell survival preincubated for 24 hrs followed by irradiation at 16 J/cm2 measured at 24 hrs by WST-8 assay. In kind it is functional, cell-based, U-87MG ATCC. The conditions noted are these: U-87 MG, light or radiation study. The method, boiled down:
as §3

Series [16] concerns Stomach. In words: Drug uptake in BALB/c mouse stomach implanted with mouse 4T1 cells assessed per gram of tissue at 0.18 mg/kg, ip after 12 hrs by HPLC-based fluorescence analysis. Conditions: in vivo. Format: ADME, organism-based. Summed up:
as §1

A short description of series [17]: Photocytotoxicity against rat RGK1 cells assessed as cell survival preincubated for 24 hrs followed by irradiation at 16 J/cm2 measured at 24 hrs by WST-8 assay. Conditions: RGK1, light or radiation study. In kind it is functional, cell-based. Summed up:
as §3

Series [18] is described as follows: Induction of reactive oxygen generation assessed as quantum yield of singlet oxygen generation in O2 saturated D2O containing 0.1% DMSO by spectrometry. In kind it is physicochemical. The method, boiled down:
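Photosensitizer in D2O with 0.1% DMSO, absorbance set to 0.4 at its excitation wavelength, oxygen-purged 1 min; singlet-oxygen luminescence recorded with NIR photomultiplier cooled to 193 K; TPPS as reference.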

For series [19], the system named is Kidney. In words: Drug uptake in BALB/c mouse kidney implanted with mouse 4T1 cells assessed per gram of tissue at 0.18 mg/kg, ip after 72 hrs by HPLC-based fluorescence analysis. The conditions noted are these: in vivo. In kind it is ADME, organism-based. Summed up:
as §2

Series [20] is described as follows: Drug uptake in mitochondria of human Hela cells at 0.5 uM preincubated for 24 hrs followed by MitoTracker Green FM addition for 30 mins by CSLM analysis. In kind it is ADME. Conditions: 0.5 h. Summed up:
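HeLa cells (1 × 10^4) plated 24 h, incubated 24 h with 0.5 µM final photosensitizer (1% DMSO), washed, stained 30 min with 250 nM MitoTracker Green FM in HBSS at 37°C, fixed in 4% paraformaldehyde. Confocal imaging: red λex 488/λem 650 nm; green λex 488/λem 505–530 nm.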

Series [21] has as its system Spleen. In words: Drug uptake in BALB/c mouse spleen implanted with mouse 4T1 cells assessed per gram of tissue at 0.18 mg/kg, ip after 72 hrs by HPLC-based fluorescence analysis. Format: ADME, organism-based. The conditions noted are these: in vivo. Summed up: as §1
Series [22] concerns 4T1. In words: Induction of necrosis in mouse 4T1 cells implanted in BALB/c mouse at 5 mg/kg, ip irradiated at 48 J/cm2 measured at 1 day post PDT by […]-based fluorescence microscopic analysis. In kind it is functional, organism-based. Conditions: 0.18 mg/kg, in the assay text read “0.18 mg/kg” for “5 mg/kg”. Summed up: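 Skin-plus-tumor slides from 4T1-bearing mice 1 day after PDT; proteinase K treatment, then dual apoptosis/necrosis detection reagent at room temperature in dark, washed in PBS, examined by fluorescence microscopy.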

Series [23] deals with Zone of skin. In words: Drug uptake in BALB/c mouse skin implanted with mouse 4T1 cells assessed per gram of tissue at 0.18 mg/kg, ip after 12 hrs by HPLC-based fluorescence analysis. In kind it is ADME, organism-based. The conditions noted are these: in vivo. Summed up:
as §1

Series [24] relates to Kidney. In words: Drug uptake in BALB/c mouse kidney implanted with mouse 4T1 cells assessed per gram of tissue at 0.18 mg/kg, ip after 24 hrs by HPLC-based fluorescence analysis. Format: ADME, organism-based. The conditions noted are these: in vivo. The method, boiled down:
as §2

Turning to `CN1CC2C3=N/C(=C(/c4c(F)c(F)c(S[C@@H]5O[C@H](CO)[C@@H](O)[C@H](O)[C@H]5O)c(F)c4F)C4=N/C(=C(/c5c(F)c(F)c(F)c(F)c5F)c5ccc([nH]5)/C(c5c(F)c(F)c(S[C@@H]6O[C@H](CO)[C@@H](O)[C@H](O)[C@H]6O)c(F)c5F)=C5/C=CC(=N5)C3c3c(F)c(F)c(F)c(F)c3F)C=C4)C2C1` (some centres undefined), the Drug uptake in series [1] is 4 ng/g; in series [2], 1.2 ng; in [3] it was 4 ng; in series [4] it was “Active”; in [5] it was 14 ng; in [6], 8 ng. The Drug uptake in [8] worked out at 90 ng/g; in [10], 5 ng; in [11], 60 ng/g; in series [12], 58 ng; in [13] it was 95 ng/g; in [14], 24 ng/g. For the same compound, the Drug uptake in [16] was 20 ng/g; in [19], 13 ng; in series [20], “Active”; in series [21] it was 8 ng; in series [23], 0 ng; in series [24] it was 18 ng. In addition, the EC50 was 0.5 nM in series [7], 0.1 nM in series [15] and 1 nM in series [17]. For the same compound, the Ratio in [9] is recorded as 1.2. In addition, the Activity in series [18] is 0.25. In addition, in series [22], the outcome was Active.

One may read the EC50 as the concentration giving half of the maximal effect.
